Laboratory results taken from ChEMBL document CHEMBL1125333, “Predictive binding of beta-carboline inverse agonists and antagonists via the CoMFA/GOLPE approach” (J Med Chem, 1992).

Species on record: Mus musculus
Assay: Tested for convulsive activity in pentylenetetrazole injected mice
Assay type: functional

Compound	ED50 [mg/kg]
CCOC(=O)c1cc2c(cn1)[nH]c1ccccc12	3.2
COc1cc2c(cn1)[nH]c1ccccc12	6
CCOc1cc2c(cn1)[nH]c1ccccc12	7
COC(=O)c1cc2c(cn1)[nH]c1ccccc12 [BETA-CCM]	10

Molecular target: GABA-A receptor; anion channel
Assay: In vitro binding affinity at benzodiazepine receptor of rat cerebral cortical membranes by [3H]diazepam displacement.
Outline: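 Rat cerebral cortex homogenised in 50 mM Tris-HCl pH 7.4, centrifuged at 20000g at 4 °C and washed three times. Membranes incubated with drug and 2 nM [3H]diazepam (final) for 120 min at 4 °C, then filtered and washed with ice-cold buffer. Nonspecific binding measured with 10 μM flunitrazepam (final). IC50 estimated from Hill plots.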

IC50 [nM]	Compound
93	CC(C)COc1cc2c(cn1)[nH]c1ccccc12
104	CC(C)(C)COc1cc2c3ccccc3nc-2c[nH]1
358	CC(C)(C)C(=O)c1cc2c3ccccc3nc-2c[nH]1
> 1280	c1ccc(CNc2cc3c(cn2)[nH]c2ccccc23)cc1
> 25000	Nc1cc2c(cn1)[nH]c1ccccc12
471	CCC(C)Oc1cc2c3ccccc3nc-2c[nH]1 (configuration not stated)
> 1000	c1ccc(COc2cc3c4ccccc4nc-3c[nH]2)cc1
535	CC(C)CCOc1cc2c3ccccc3nc-2c[nH]1
